According to ChEMBL document CHEMBL2311318, “Lead optimization of a dihydropyrrolopyrimidine inhibitor against phosphoinositide 3-kinase (PI3K) to improve the phenol glucuronic acid conjugation” (Bioorg Med Chem Lett, 2013):

Assays:
[1] = target: Phosphatidylinositol 4,5-bisphosphate 3-kinase catalytic subunit alpha isoform (Homo sapiens, UniProt P42336); assay: Inhibition of PI3Kalpha (unknown origin) using phosphatidylinositol 4,5-bisphosphate as substrate
Outline: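 Recombinant PI3Kα (p110α/p85α) activity was measured with the Adapta Universal Kinase Assay using PIP2:PS lipid substrate.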

[2] = Half life in mouse liver microsomes at 1 uM in presence of NADPH; format: ADME, Microsome
Outline: (§1)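 Compound at 1 µM was incubated at 37 °C for 30 min with human or mouse liver microsomes (0.5 mg protein/ml) in 50 mM phosphate buffer, pH 7.4, with 1 mM NADPH. The reaction was quenched with three volumes of acetonitrile and centrifuged. Remaining compound in the supernatant was quantified by LC/MS.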

[3] = Half life in human liver microsomes at 5 uM in presence of UDPGA; format: ADME, Microsome
Outline: (§2)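 Human or mouse liver microsomes (1.0 mg protein/ml) were pretreated with 25 µg/ml alamethicin in 50 mM Tris-HCl, pH 7.5, at 4 °C for 30 min to release UGTs. Compound at 5 µM was then incubated with 2 mM UDPGA at 37 °C for 60 min. The reaction was quenched with three volumes of acetonitrile and centrifuged.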

HCT-116 = assay: Cytotoxicity against human HCT116 cells expressing PI3Kalpha H1047R mutant assessed as growth inhibition after 96 hrs; format: functional, cell-based; conditions: HCT-116, 96 h
Outline: (§3)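 KPL-4 breast, HCT116 colon and PC-3 prostate cancer cells were exposed to a range of compound concentrations for 96 h. Growth inhibition was read with Cell Counting Kit-8.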

PC-3 = assay: Cytotoxicity against PTEN-deficient human PC3 cells assessed as growth inhibition after 96 hrs; format: functional, cell-based; conditions: PC-3, 96 h; outline: as §3
[4] = Half life in human liver microsomes at 1 uM in presence of NADPH; format: ADME, Microsome; outline: as §1
[5] = Cytotoxicity against human KPL4 cells expressing PI3Kalpha H1047R mutant assessed as growth inhibition after 96 hrs; format: functional, cell-based; conditions: KPL4, 96 h; outline: as §3
[6] = Half life in mouse liver microsomes at 5 uM in presence of UDPGA; format: ADME, Microsome; outline: as §2
[7] = Half life in BALB/c nu mouse at 100 mg/kg, po; format: ADME, organism-based; design: dose 100 mg/kg, route oral; conditions: in vivo
Outline: (§4)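 Female BALB/c-nu mice, n = 2 per group, dosed iv at 10 mg/kg or po at 100 mg/kg. Heparinized blood drawn at 0.08, 0.25, 2, 4, 7 and 24 h after iv dosing, and at 0.50, 2, 4, 7 and 24 h after po dosing. Plasma stored at -80 °C and assayed by LC–MS/MS. Parameters come from non-compartmental analysis and are the mean of two animals.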

[8] = AUC in BALB/c nu mouse at 10 mg/kg, iv; format: ADME, organism-based; design: dose 10 mg/kg, route intravenous; conditions: plasma; outline: as §4
[9] = Apparent oral clearance in BALB/c nu mouse at 100 mg/kg; format: ADME, organism-based; design: dose 100 mg/kg, route oral; conditions: in vivo; outline: as §4
[10] = Half life in BALB/c nu mouse at 10 mg/kg, iv; format: ADME, organism-based; design: dose 10 mg/kg, route intravenous; conditions: in vivo; outline: as §4
[11] = Cmax in BALB/c nu mouse at 100 mg/kg, po; format: ADME, organism-based; design: dose 100 mg/kg, route oral; conditions: in vivo; outline: as §4
[12] = AUC in BALB/c nu mouse at 100 mg/kg, po; format: ADME, organism-based; design: dose 100 mg/kg, route oral; conditions: plasma; outline: as §4
[13] = Antitumor activity against human KPL4 cells expressing PI3Kalpha H1047R mutant xenografted in BALB nu/nu mouse assessed as tumor growth inhibition at 80mg/kg, po qd relative to control; format: functional; conditions: read-out: TGI
Outline: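 KPL-4 cells were injected orthotopically into the mammary fat pad of female BALB-nu/nu mice. Tumors were measured with a gauge twice weekly, with volume = length × width²/2. Once tumors reached about 200 mm³, mice were randomized (n = 5 per group) and treatment began.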

Sequence of Phosphatidylinositol 4,5-bisphosphate 3-kinase catalytic subunit alpha isoform (P42336 whole entry, canonical isoform): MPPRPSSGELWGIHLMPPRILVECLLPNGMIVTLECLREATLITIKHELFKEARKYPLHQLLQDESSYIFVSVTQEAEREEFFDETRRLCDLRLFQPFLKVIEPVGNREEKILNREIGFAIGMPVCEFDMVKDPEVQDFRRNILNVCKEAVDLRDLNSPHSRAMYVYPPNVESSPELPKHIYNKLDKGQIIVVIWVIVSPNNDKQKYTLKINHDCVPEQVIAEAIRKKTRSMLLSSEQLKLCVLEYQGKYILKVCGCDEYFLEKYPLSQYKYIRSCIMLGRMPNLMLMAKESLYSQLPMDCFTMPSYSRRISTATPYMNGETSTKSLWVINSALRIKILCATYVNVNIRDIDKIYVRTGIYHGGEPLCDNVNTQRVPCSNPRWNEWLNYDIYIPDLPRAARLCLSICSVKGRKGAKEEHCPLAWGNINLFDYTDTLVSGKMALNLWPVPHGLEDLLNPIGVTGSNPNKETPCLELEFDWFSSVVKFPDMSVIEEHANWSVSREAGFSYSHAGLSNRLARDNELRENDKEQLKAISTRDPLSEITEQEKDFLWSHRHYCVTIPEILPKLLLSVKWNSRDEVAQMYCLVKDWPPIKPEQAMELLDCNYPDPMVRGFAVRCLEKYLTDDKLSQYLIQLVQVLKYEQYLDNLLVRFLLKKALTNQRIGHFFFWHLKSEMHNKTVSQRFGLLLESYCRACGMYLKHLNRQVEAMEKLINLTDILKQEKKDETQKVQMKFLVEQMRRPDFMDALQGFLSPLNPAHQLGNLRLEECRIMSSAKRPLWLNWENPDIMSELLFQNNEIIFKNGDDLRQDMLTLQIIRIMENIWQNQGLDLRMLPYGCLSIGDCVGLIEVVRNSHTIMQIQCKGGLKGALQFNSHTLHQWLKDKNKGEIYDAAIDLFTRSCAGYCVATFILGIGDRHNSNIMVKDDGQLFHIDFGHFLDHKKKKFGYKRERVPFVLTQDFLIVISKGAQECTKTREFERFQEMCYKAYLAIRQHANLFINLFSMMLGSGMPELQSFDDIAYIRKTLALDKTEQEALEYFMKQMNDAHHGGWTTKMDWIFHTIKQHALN

| SMILES | IC50 [1] [µM] | also measured |
| --- | --- | --- |
| c1cc(N2CCc3c(-c4ccc5[nH]ncc5c4)nc(N4CCOCC4)nc32)ccn1 | > 50 |  |
| Oc1cccc(-c2nc(N3CCOCC3)nc3c2CCN3c2ccc3ncccc3c2)c1 | > 50 |  |
| O=C(O)c1cccc(-c2nc(N3CCOCC3)nc3c2CCN3c2ccncc2)c1 | > 50 |  |
| Oc1cccc(-c2nc(N3CCOCC3)nc3c2CCN3c2ccccn2)c1 | > 50 |  |
| Cc1c(O)cccc1-c1nc(N2CCOCC2)nc2c1CCN2c1ccncc1 | > 50 |  |
| NC(=O)c1cccc(-c2nc(N3CCOCC3)nc3c2CCN3c2ccncc2)c1 | 19 |  |
| Nc1cccc(-c2nc(N3CCOCC3)nc3c2CCN3c2ccncc2)c1 | 3.7 |  |
| c1cc(-c2nc(N3CCOCC3)nc3c2CCN3c2ccncc2)c2[nH]ncc2c1 | > 50 |  |
| Cc1ccc(-c2nc(N3CCOCC3)nc3c2CCN3c2ccncc2)cc1O | > 50 |  |
| CNS(=O)(=O)c1cccc(-c2nc(N3CCOCC3)nc3c2CCN3c2ccncc2)c1 | > 50 |  |
| c1cc(-c2nc(N3CCOCC3)nc3c2CCN3c2ccncc2)ccn1 | 22.6 |  |
| c1cc(N2CCc3c(-c4ccc5cn[nH]c5c4)nc(N4CCOCC4)nc32)ccn1 | > 50 |  |
| Oc1cccc(-c2nc(N3CCOCC3)nc3c2CCN3c2ccncc2)c1 |  | half-life at 1 µM [2]: 0.333 h; IC50 (HCT-116): 0.72 µM; IC50 (PC-3): 0.14 µM; half-life at 5 µM [6]: 0.102 h |
| Nc1n[nH]c2cc(-c3nc(N4CCOCC4)nc4c3CCN4c3ccncc3)ccc12 | > 50 |  |
| c1cc(-c2nc(N3CCOCC3)nc3c2CCN3c2ccncc2)c2cn[nH]c2c1 | > 50 |  |
| Nc1ncc(-c2nc(N3CCOCC3)nc3c2CCN3c2cccnc2)cn1 |  | half-life [7]: 6.58 h; half-life at 1 µM [2]: 1.05 h; half-life at 5 µM [3]: > 1 h; IC50 (HCT-116): 0.17 µM; IC50 (PC-3): 0.42 µM; AUC [8]: 4690 ng·h/mL; CL/F [9]: 86.1 mL/min/kg; half-life [10]: 10.3 h; Cmax [11]: 4190 ng/mL; IC50 [5]: 0.015 µM; AUC [12]: 19400 ng·h/mL; inhibition in vivo at 80 mg/kg [13]: 166%; half-life at 5 µM [6]: > 1 h |

Second part, led by results:

| IC50 [1] [µM] | SMILES | also measured |
| --- | --- | --- |
| 0.41 | COc1cccc(-c2nc(N3CCOCC3)nc3c2CCN3c2ccncc2)c1 |  |
| 1.22 | Oc1cccc(-c2nc(N3CCOCC3)nc3c2CCN3c2ccccc2)c1 |  |
| 0.049 | Oc1cccc(-c2nc(N3CCOCC3)nc3c2CCN3c2nccs2)c1 |  |
| 0.17 | Cc1cc(N2CCc3c(-c4cccc(O)c4)nc(N4CCOCC4)nc32)ccn1 |  |
| 2.4 | CNC(=O)c1cccc(-c2nc(N3CCOCC3)nc3c2CCN3c2ccncc2)c1 |  |
| 0.44 | c1cc(N2CCc3c(-c4cncnc4)nc(N4CCOCC4)nc32)ccn1 |  |
| 0.2 | Oc1cccc(-c2nc(N3CCOCC3)nc3c2CCN3c2ccnc(O)c2)c1 |  |
| 0.23 | Cn1ccc(N2CCc3c(-c4cccc(O)c4)nc(N4CCOCC4)nc32)n1 |  |
| 0.026 | Nc1ncc(-c2nc(N3CCOCC3)nc3c2CCN3c2ccncc2)cn1 | half-life at 1 µM [2]: 0.45 h; half-life at 5 µM [3]: > 1 h; IC50 (HCT-116): 0.091 µM; IC50 (PC-3): 0.12 µM; half-life at 1 µM [4]: 2.12 h; IC50 [5]: 0.029 µM; half-life at 5 µM [6]: > 1 h |
| 1.7 | c1cncc(-c2nc(N3CCOCC3)nc3c2CCN3c2ccncc2)c1 |  |
